# Bioassay records: PubChem, Johns Hopkins Ion Channel Center
# MrgX1 allo act = human MrgX1 positive allosteric modulation, primary screen; Q96LB2; MrgX1-HEK293, Fluo-4 calcium flux, FDSS; hits give high values; B-score at 10 µM; 310,000 compounds, 0.63% hits;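 active = plate-corrected calcium response at least 3 library SD above typical, normal starting fluorescence, not activating the receptor alone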;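 note: compound read alongside a low EC10 to EC30 dose of BAM8-22 agonist; peak minus trough fluorescence over baseline measured at the second addition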
# Target sequence (Q96LB2 whole entry, looked up): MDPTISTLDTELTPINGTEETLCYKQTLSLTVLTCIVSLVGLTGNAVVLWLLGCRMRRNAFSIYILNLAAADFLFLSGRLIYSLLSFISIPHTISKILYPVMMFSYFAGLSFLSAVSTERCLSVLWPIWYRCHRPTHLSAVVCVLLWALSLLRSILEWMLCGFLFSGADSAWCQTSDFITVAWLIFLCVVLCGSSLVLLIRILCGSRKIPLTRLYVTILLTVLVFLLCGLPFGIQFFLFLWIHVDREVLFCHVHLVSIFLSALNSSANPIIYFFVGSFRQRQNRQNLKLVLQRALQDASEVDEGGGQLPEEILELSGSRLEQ
# MrgX1 antag = antagonists of human MrgX1 receptor; Q96LB2; MRGX1-HEK293 calcium flux, Fluo-4, BAM8-22 antagonism; hits give low values; B-score at 10 µM; 310,000 compounds, 1.3% hits;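 active = calcium-response B-score plate-corrected more than 3 library SD below zero, starting fluorescence within 5 deviations, no agonist response on first addition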;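 note: peak minus trough fluorescence over baseline after final BAM8-22 challenge near maximal dose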
# RGS4 block = human RGS4 inhibition | HEK293 M3R/RGS4 inducible, Fluo-4 calcium flux; hits give high values; triggered by carbachol at its EC20 | B-score at 10 µM | 310,000 compounds, 0.45% hits | AID 463165;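 active = B-score, a plate-corrected calcium signal, over three deviations above library mean, with baseline fluorescence within five deviations of library mean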;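 note: RGS4 expression induced by doxycycline in cells with stable M3 receptor; B-score is computed from the integrated fluorescence ratio over baseline after carbachol; higher B-score means a larger calcium signal and so more RGS4 inhibition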
# Target sequence (P49798 whole entry, looked up): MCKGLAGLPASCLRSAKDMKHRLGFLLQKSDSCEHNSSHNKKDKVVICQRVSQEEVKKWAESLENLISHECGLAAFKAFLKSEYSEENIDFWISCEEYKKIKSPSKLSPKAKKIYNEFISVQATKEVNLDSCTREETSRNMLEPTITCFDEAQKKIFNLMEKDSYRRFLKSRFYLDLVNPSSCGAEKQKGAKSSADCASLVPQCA
# MrgX1 ag = human MrgX1 receptor agonism, primary screen; Q96LB2; MrgX1-HEK293 cells, Fluo-4 calcium fluorescence, agonist mode; hits give high values; B-score at 10 µM; 310,000 compounds, 0.44% hits;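 active = calcium response B-score plate-corrected fluorescence ratio at least 3 library SD, with starting fluorescence B-score inside 5 SD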
#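 Material: MrgX1-expressing HEK293 cells / Dosing: compound as first of three additions / Incubation: overnight seeding, then 1 h dark dye loading / Signal: Fluo-4 NW calcium fluorescence / Evaluation: B-scored fluorescence response ratio / Benchmarks: positive and negative control wells on each plate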
# RGS4 pot = potentiators or activators of RGS4; HEK293 M3R/inducible RGS4, carbachol calcium flux Fluo4; hits give low values; B-score at 10 µM; 310,000 compounds, 0.92% hits; AID 463111;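 active = B-score of the integrated calcium signal more than 4 SD below the library mean, with starting fluorescence not abnormally high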;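 note: negative B-score means reduced calcium response which marks RGS4 activation or potentiation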
#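 Material: M3R-expressing HEK293 line, RGS4 induced by doxycycline | Schedule: Overnight RGS4 induction, 30 min dye load 37 °C, 20 min compound RT | Measured by: Fluo4 fluorescence kinetic imaging of calcium | Read-out: Integrated calcium ratio converted to B score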
# RGS4 block valid = RGS4 inhibitor validation; shares compounds with RGS4 block; HEK293 M3R/RGS4, carbachol calcium Fluo-4 fluorescence; carbachol added at its EC20; 0 = buffer wells, 100 = carbachol control; calcium response, % at 10 µM; 1,700 compounds, 65% hits;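 active = duplicate-averaged calcium response above the buffer-only control mean plus 5 SD of those controls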;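 note: integrated fluorescence ratio F max minus min over baseline F0; higher response in RGS4-induced cells means RGS4 inhibition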
# RGS4 uninduced = checks RGS4 inhibitor effects in non-induced HEK293 M3R cells. shares compounds with RGS4 block. carbachol calcium Fluo-4; submaximal (EC20) carbachol stimulus; buffer wells 0%, carbachol control wells 100%. activity (percent), % at 10 µM. 1,900 compounds, 20% hits; call rule not given here;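 note: RGS4 induction absent so cells express M3R without RGS4; higher means more calcium signal and flags a non-specific hit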
# M3R basal Ca ctr = signal in non-induced cells without carbachol, RGS4 inhibitor counter-screen. shares compounds with RGS4 block. HEK293 M3R/RGS4 non-induced, Fluo-4 calcium, no carbachol; normalised: buffer wells 0%, carbachol wells 100%. calcium response (agonist-mode artifact), % at 10 µM. 1,900 compounds, 22% hits;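 active = duplicate-averaged calcium rise in uninduced cells above buffer wells' mean plus 5 SD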
# Numbers stand for hits; n = inactive; x = no result shown. The list is not random: actives were taken first. Their share in the collection is about 3.5%.
SMILES,MrgX1 allo act,MrgX1 antag,RGS4 block,MrgX1 ag,RGS4 pot,RGS4 block valid,RGS4 uninduced,M3R basal Ca ctr
COc1ccc(CCNC(=O)CCC2COc3ccccc3O2)cc1OC (stereo not given),n,n,n,n,n,n,n,n
Cc1ccc(-c2c[n+]3c(n2-c2ccccc2)SCC3)cc1,n,n,n,n,n,x,x,x
N=C1SC(c2ccccc2)C(=O)N1c1ncc(Cc2ccccc2)s1 (stereo not given),n,n,n,n,n,x,x,x
CCC1(CC)NC(=O)N(CC(=O)OCC(=O)Nc2ccc(F)c(F)c2F)C1=O,n,n,n,n,n,x,x,x
Clc1ccccc1Cn1nnc2c(Nc3ccccc3)ncnc21,n,n,n,n,n,x,x,x
O=C1NN(c2ccccc2)C(=O)/C1=C/c1coc2ccccc2c1=O,n,n,n,n,n,x,x,x
COc1ccc(C(=O)Nc2cccc3cccnc23)cc1OC,n,n,4.9,n,n,n,n,n
COc1ccc(C(=O)CC(SCC(NC(C)=O)C(=O)O)c2ccc(Cl)cc2)cc1OC (stereo not given),n,n,n,n,n,x,x,x
COc1cc(C(C)=O)ccc1OCc1cc(C(=O)N2CCSCC2)no1,n,n,n,n,n,x,x,x
CC(C)(C)C(O)C(Cc1ccccc1Cl)n1cncn1 (stereo not given),n,n,n,n,n,x,x,x
COc1ccc2oc3ccccc3c(=O)c2c1,n,n,n,n,n,x,x,x
CC(C)N1CCN(Cc2ccc(-c3ccccc3)cc2)CC1CCO (stereo not given),n,n,n,n,n,x,x,x
O=C1NC(=Nc2ccccc2Cl)S/C1=C\c1cccc([N+](=O)[O-])c1O,n,n,n,n,n,n,n,n
O=C(OCn1ncc(Br)c(Br)c1=O)c1ccc(F)cc1,n,n,13,n,n,24%,n,n
CCOC(=O)c1sc(N)nc1C(C)(C)C,n,n,n,n,n,x,x,x
CCCOc1ccc(C(=O)CCNC(Cc2c[nH]c3ccccc23)C(=O)O)cc1 (stereo not given),n,n,6.7,n,n,10%,46%,27%
N#Cc1ccccc1NC(=O)C1SC(=Nc2ccccc2)C(C(=O)Nc2ccc(Cl)cc2)=C1N (stereo not given),n,n,5.8,n,n,n,n,n
COC(=O)c1cc(=O)n(CCc2ccc(OC)c(OC)c2)c(=Nc2ccc(F)c(Cl)c2)s1,n,n,5.4,n,n,13.0%,n,10.5%
COC(=O)c1nn(C23CC4CC(CC(C4)C2)C3)c2c1C(=O)N(c1ccc(F)cc1)C2=O,n,n,n,n,n,n,n,n
C=C(C)C1(O)OC(=O)C=C1OC (stereo not given),n,n,7.84,n,n,9.0%,n,n
Cc1ccc2cc(C(c3nnnn3CC3CCCO3)N3CCc4ccccc4C3)c(=O)[nH]c2c1 (stereo not given),n,n,n,n,n,x,x,x
CSc1nc(C)cc(SCCO)n1,n,n,n,n,n,x,x,x
CCc1cc(-c2n[nH]c(C)c2-c2nc(C)cs2)c(O)cc1OC,n,n,5.32,n,n,9.5%,n,n
Cc1cc(C)c2c(CN3CCN(Cc4ccccc4)CC3)cc(=O)oc2c1,n,n,n,n,n,x,x,x
CCOc1ccc(CNC(=O)C2CCCN(S(=O)(=O)N3CC(C)CC(C)C3)C2)cc1OC (stereo not given),n,n,n,n,n,x,x,x
SMILES,MrgX1 allo act,MrgX1 antag,RGS4 block,MrgX1 ag,RGS4 pot,RGS4 block valid,RGS4 uninduced,M3R basal Ca ctr
COc1ccc2[nH]c(=O)c(C(c3nnnn3CC3CCCO3)N3CCCCC3)cc2c1 (stereo not given),n,n,n,n,n,x,x,x
O=C(CN1C(=O)S/C(=C/C=C/c2ccccc2)C1=O)Nc1ccc(C(=O)O)cc1,n,n,4.66,n,n,7.0%,n,n
N#C/C(=C\c1ccccc1OCc1ccc(C(=O)O)cc1)C(=O)Nc1ccc(O)cc1,n,n,6.9,n,n,14%,n,n
COC(=O)C1CCN(Cc2cc(=O)oc3cc(OC)ccc23)CC1,n,n,4.8,n,n,21%,n,n
CC(=O)NC(Cc1c[nH]c2ccccc12)C(=O)NCCc1ccccn1 (stereo not given),n,n,n,n,n,x,x,x
C=CCNc1nc(NCC)nc(N2CCOCC2)n1,n,n,n,n,n,x,x,x
Cc1cccc(N2C(=O)N3[C@@H]4c5ccccc5OC[C@@H]4[C@@H](c4ccccc4)[C@@]3(C)C2=O)c1,n,n,n,n,n,x,n,n
CCCCOC(=O)C(NC(=O)c1ccccc1)=C(C)C,n,n,n,n,n,x,x,x
O=C1NN(c2ccccc2)C(=O)/C1=C\c1coc2ccc(O)cc2c1=O,n,n,7.9,27,n,30%,n,n
Cc1cccc(-n2ccc(=O)c(C(=O)Nc3ccc(S(=O)(=O)Nc4onc(C)c4C)cc3)n2)c1,n,n,4.7,n,n,7.0%,n,n
Cc1ccc[n+](C2C(c3ccc([N+](=O)[O-])cc3)C(C#N)=C([S-])NC2(O)C2CC2)c1 (stereo not given),n,n,n,n,n,x,x,x
O=C(O)c1cccc(NC(=S)NC(NC(=O)c2cccc([N+](=O)[O-])c2)C(Cl)(Cl)Cl)c1 (stereo not given),n,n,n,n,n,x,x,x
Cc1ccc(CN2CCN(/N=C/c3ccc(N(C)C)cc3)CC2)cc1,n,n,8.8,n,n,n,n,n
COc1cc(/C=N/NC(=S)Nc2cccc(Cl)c2C)ccc1OCC(=O)N1CC(C)OC(C)C1 (stereo not given),n,n,13,n,n,n,n,n
COC(=O)C1=NN(C(=O)c2ccccc2)C(C)(O)C1 (stereo not given),n,n,n,n,n,x,x,x
COc1ccc(-c2csc(NC3OC(=O)c4c3ccc(OC)c4OC)n2)cc1OC (stereo not given),n,n,11,n,n,44%,n,n
CCOc1ccc(N2CC(C(=O)N3CCc4ccccc43)CC2=O)cc1 (stereo not given),n,n,n,n,n,x,x,x
CCCCCOc1ccc(Br)cc1CSC(=N)N,x,x,n,x,n,x,x,x
Cc1ccc(C(=O)CC(SCC(=O)O)c2ccc([N+](=O)[O-])cc2)cc1 (stereo not given),n,n,6.29,n,n,11.0%,36.0%,n
CCOC(=O)C1CCN(C2=NC(=O)/C(=C/c3ccc(Cl)cc3)S2)CC1,n,n,n,n,n,x,x,x
COc1ccc(S(=O)(=O)N2CCCC2CNC(=O)C(=O)NC2CCCCCC2)cc1 (stereo not given),n,n,n,n,n,x,x,x
